Converted amounts (≈) assume the structure as drawn. The source made the active and inactive calls. The rule behind the calls is not given here.
Key:
[1] = system: Listeria monocytogenes; test: Antimicrobial activity against Listeria monocytogenes at 10 ug/disk after 24 hrs by disk diffusion assay; format: functional
Method in brief: (§1)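 Disc diffusion on 4 mm filter discs. Bacteria are grown overnight in LB at 28 C, then adjusted in saline to 1.0 × 10^5 cfu/ml. The suspension is mixed into top agar over peptone agar plates. Plates are incubated 24 h at 28 C, and growth-inhibition zone diameter is measured. Streptomycin and ampicillin controls are applied from a 1 mg/ml stock. Tests are done in duplicate.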

[2] = system: Salmonella typhimurium; test: Antimicrobial activity against Salmonella Typhimurium at 10 ug/disk after 24 hrs by disk diffusion assay; format: functional, organism-based; conditions: Salmonella enterica subsp. enterica serovar Typhimurium; method in brief: as §1
[3] = system: Pseudomonas aeruginosa; test: Antimicrobial activity against Pseudomonas aeruginosa at 1 umol/spot after 18 hrs by TLC-bioautographic method; format: functional
Method in brief: (§2)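 TLC bioautography. Samples are spotted on silica gel TLC plates, then sprayed with bacteria (1.0 × 10^5 cfu/ml) in tryptic soy broth. Plates are incubated 18 h at 37 C and sprayed with 3% aqueous p-iodonitrotetrazolium violet. After a further 3 h, growth is stopped with 70% EtOH. White zones on a pink background are scored as inhibition-zone diameter with standard errors.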

[4] = system: Micrococcus flavus; test: Antimicrobial activity against Micrococcus flavus at 10 ug/disk after 24 hrs by disk diffusion assay; format: functional; method in brief: as §1
[5] = system: Escherichia coli; test: Antimicrobial activity against Escherichia coli at 1 umol/disk after 24 hrs by disk diffusion assay; format: functional; method in brief: as §1
[6] = system: Listeria monocytogenes; test: Antimicrobial activity against Listeria monocytogenes at 1 umol/disk after 24 hrs by disk diffusion assay; format: functional; method in brief: as §1
[7] = system: Micrococcus flavus; test: Antimicrobial activity against Micrococcus flavus at 1 umol/disk after 24 hrs by disk diffusion assay; format: functional; method in brief: as §1
[8] = system: Listeria monocytogenes; test: Antimicrobial activity against Listeria monocytogenes at 1 umol/spot after 18 hrs by TLC-bioautographic method; format: functional; method in brief: as §2
[9] = system: Escherichia coli; test: Antimicrobial activity against Escherichia coli after 24 hrs by microdilution technique; format: functional
Method in brief: (§3)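 Broth microdilution in LB medium. Inoculum is 1.0 × 10^4 cfu per well, from a saline-adjusted suspension of 1.0 × 10^5 cfu/ml. Compounds are dissolved in DMSO. Incubated 24 h at 28 C. MIC is the lowest concentration with no visible growth under a binocular microscope. MBC is read by subculture into fresh broth for 72 h, with no growth taken as 99.5% kill. OD is read at 655 nm.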

[10] = system: Enterobacter cloacae; test: Antimicrobial activity against Enterobacter cloacae at 10 ug/disk after 24 hrs by disk diffusion assay; format: functional; method in brief: as §1
[11] = system: Bacillus cereus; test: Antimicrobial activity against Bacillus cereus at 1 umol/spot after 18 hrs by TLC-bioautographic method; format: functional; method in brief: as §2
[12] = system: Enterobacter cloacae; test: Antimicrobial activity against Enterobacter cloacae after 24 hrs by microdilution technique; format: functional; method in brief: as §3
[13] = system: Salmonella typhimurium; test: Antimicrobial activity against Salmonella Typhimurium at 1 umol/spot after 18 hrs by TLC-bioautographic method; format: functional, Salmonella enterica subsp. enterica serovar Typhimurium; method in brief: as §2
[14] = system: Staphylococcus aureus; test: Antimicrobial activity against Staphylococcus aureus after 24 hrs by microdilution technique; format: functional; method in brief: as §3
[15] = system: Staphylococcus aureus; test: Antimicrobial activity against Staphylococcus aureus at 10 ug/disk after 24 hrs by disk diffusion assay; format: functional; method in brief: as §1
[16] = system: Bacillus cereus; test: Antimicrobial activity against Bacillus cereus at 10 ug/disk after 24 hrs by disk diffusion assay; format: functional; method in brief: as §1
[17] = system: Bacillus cereus; test: Antimicrobial activity against Bacillus cereus after 24 hrs by microdilution technique; format: functional; method in brief: as §3
[18] = system: Listeria monocytogenes; test: Antimicrobial activity against Listeria monocytogenes after 24 hrs by microdilution technique; format: functional; method in brief: as §3
[19] = system: Escherichia coli; test: Antimicrobial activity against Escherichia coli at 10 ug/disk after 24 hrs by disk diffusion assay; format: functional; method in brief: as §1
[20] = system: Salmonella typhimurium; test: Antimicrobial activity against Salmonella Typhimurium at 1 umol/disk after 24 hrs by disk diffusion assay; format: functional, organism-based; conditions: Salmonella enterica subsp. enterica serovar Typhimurium; method in brief: as §1
[21] = system: Escherichia coli; test: Antimicrobial activity against Escherichia coli at 1 umol/spot after 18 hrs by TLC-bioautographic method; format: functional; method in brief: as §2
[22] = system: Pseudomonas aeruginosa; test: Antimicrobial activity against Pseudomonas aeruginosa at 10 ug/disk after 24 hrs by disk diffusion assay; format: functional; method in brief: as §1
[23] = system: Bacillus cereus; test: Antimicrobial activity against Bacillus cereus at 1 umol/disk after 24 hrs by disk diffusion assay; format: functional; method in brief: as §1
[24] = system: Salmonella typhimurium; test: Antimicrobial activity against Salmonella Typhimurium after 24 hrs by microdilution technique; format: functional, Salmonella enterica subsp. enterica serovar Typhimurium; conditions: Salmonella enterica; method in brief: as §3
[25] = system: Enterobacter cloacae; test: Antimicrobial activity against Enterobacter cloacae at 1 umol/disk after 24 hrs by disk diffusion assay; format: functional; method in brief: as §1
[26] = system: Staphylococcus aureus; test: Antimicrobial activity against Staphylococcus aureus at 1 umol/disk after 24 hrs by disk diffusion assay; format: functional; method in brief: as §1
[27] = system: Micrococcus flavus; test: Antimicrobial activity against Micrococcus flavus at 1 umol/spot after 18 hrs by TLC-bioautographic method; format: functional; method in brief: as §2
[28] = system: Enterobacter cloacae; test: Antimicrobial activity against Enterobacter cloacae at 1 umol/spot after 18 hrs by TLC-bioautographic method; format: functional; method in brief: as §2
[29] = system: Micrococcus flavus; test: Antimicrobial activity against Micrococcus flavus after 24 hrs by microdilution technique; format: functional; method in brief: as §3
[30] = system: Staphylococcus aureus; test: Antimicrobial activity against Staphylococcus aureus at 1 umol/spot after 18 hrs by TLC-bioautographic method; format: functional; method in brief: as §2
[31] = system: Pseudomonas aeruginosa; test: Antimicrobial activity against Pseudomonas aeruginosa after 24 hrs by microdilution technique; format: functional; method in brief: as §3
[32] = system: Pseudomonas aeruginosa; test: Antimicrobial activity against Pseudomonas aeruginosa at 1 umol/disk after 24 hrs by disk diffusion assay; format: functional; method in brief: as §1

N#Cc1c(-c2ccc(Cl)cc2)cc(-c2ccc(Nc3nc(Nc4ccccc4)nc(Nc4ccccc4)n3)cc2)nc1N
inhibition zone (IZ) [1]: inactive | inhibition zone (IZ) [2]: inactive | inhibition zone (IZ) [3]: 0.09 millimeter | zone of inhibition at 10 µg/disc ([4]; read-out: IZ): 7 mm | inhibition zone (IZ) [5]: 0.04 millimeter | inhibition zone (IZ) [6]: inactive | inhibition zone (IZ) [7]: 0.04 millimeter | inhibition zone (IZ) [8]: 0.08 millimeter | MBC [9]: 344 µM (≈ 200 µg/mL) | MIC [9]: 172 µM (≈ 100 µg/mL) | inhibition zone (IZ) [10]: inactive | inhibition zone (IZ) [11]: inactive | MBC [12]: 344 µM (≈ 200 µg/mL) | MIC [12]: 172 µM (≈ 100 µg/mL) | inhibition zone (IZ) [13]: 0.08 millimeter | MBC [14]: 344 µM (≈ 200 µg/mL) | MIC [14]: 172 µM (≈ 100 µg/mL) | inhibition zone (IZ) [15]: inactive | inhibition zone (IZ) [16]: inactive | MBC [17]: 344 µM (≈ 200 µg/mL) | MIC [17]: 172 µM (≈ 100 µg/mL) | MBC [18]: 688 µM (≈ 400 µg/mL) | MIC [18]: 688 µM (≈ 400 µg/mL) | zone of inhibition at 10 µg/disc ([19]; read-out: IZ): 7 mm | inhibition zone (IZ) [20]: inactive | inhibition zone (IZ) [21]: 0.09 millimeter | inhibition zone (IZ) [22]: inactive | inhibition zone (IZ) [23]: inactive | MBC [24]: 344 µM (≈ 200 µg/mL) | MIC [24]: 172 µM (≈ 100 µg/mL) | inhibition zone (IZ) [25]: inactive | inhibition zone (IZ) [26]: inactive | inhibition zone (IZ) [27]: 0.07 millimeter | inhibition zone (IZ) [28]: 0.08 millimeter | MBC [29]: 344 µM (≈ 200 µg/mL) | MIC [29]: 172 µM (≈ 100 µg/mL) | inhibition zone (IZ) [30]: inactive | MBC [31]: 688 µM (≈ 400 µg/mL) | MIC [31]: 688 µM (≈ 400 µg/mL) | inhibition zone (IZ) [32]: inactive

CC(=O)N1N=C(c2ccc(Nc3nc(Nc4ccccc4)nc(Nc4ccccc4)n3)cc2)CC1c1cccs1 (stereo not given)
inhibition zone (IZ) [1]: inactive | inhibition zone (IZ) [2]: inactive | inhibition zone (IZ) [3]: inactive | inhibition zone (IZ) [4]: inactive | inhibition zone (IZ) [5]: inactive | inhibition zone (IZ) [6]: inactive | inhibition zone (IZ) [7]: inactive | inhibition zone (IZ) [8]: 0.08 millimeter | MBC [9]: 376 µM (≈ 206 µg/mL) | MIC [9]: 188 µM (≈ 103 µg/mL) | inhibition zone (IZ) [10]: inactive | inhibition zone (IZ) [11]: 0.08 millimeter | MBC [12]: 732 µM (≈ 400 µg/mL) | MIC [12]: 732 µM (≈ 400 µg/mL) | inhibition zone (IZ) ([13]; Salmonella enterica subsp. enterica serovar Typhimurium): inactive | MBC [14]: 732 µM (≈ 400 µg/mL) | MIC [14]: 376 µM (≈ 206 µg/mL) | inhibition zone (IZ) [15]: inactive | inhibition zone (IZ) [16]: inactive | MBC [17]: 376 µM (≈ 206 µg/mL) | MIC [17]: 188 µM (≈ 103 µg/mL) | MBC [18]: 732 µM (≈ 400 µg/mL) | MIC [18]: 732 µM (≈ 400 µg/mL) | inhibition zone (IZ) [19]: inactive | inhibition zone (IZ) [20]: inactive | inhibition zone (IZ) [21]: inactive | inhibition zone (IZ) [22]: inactive | inhibition zone (IZ) [23]: inactive | MBC [24]: 732 µM (≈ 400 µg/mL) | MIC [24]: 376 µM (≈ 206 µg/mL) | inhibition zone (IZ) [25]: inactive | inhibition zone (IZ) [26]: inactive | inhibition zone (IZ) [27]: inactive | inhibition zone (IZ) [28]: 0.1 millimeter | MBC [29]: 376 µM (≈ 206 µg/mL) | MIC [29]: 188 µM (≈ 103 µg/mL) | inhibition zone (IZ) [30]: inactive | MBC [31]: 732 µM (≈ 400 µg/mL) | MIC [31]: 376 µM (≈ 206 µg/mL) | inhibition zone (IZ) [32]: inactive

CC(=O)N1N=C(c2ccc(Nc3nc(Nc4ccccc4)nc(Nc4ccccc4)n3)cc2)CC1c1ccc(Cl)cc1 (stereo not given)
inhibition zone (IZ) [1]: inactive | inhibition zone (IZ) [2]: inactive | inhibition zone (IZ) [3]: inactive | inhibition zone (IZ) [4]: inactive | inhibition zone (IZ) [5]: inactive | inhibition zone (IZ) [6]: inactive | inhibition zone (IZ) [7]: inactive | inhibition zone (IZ) [8]: 0.09 millimeter | MBC [9]: 696 µM (≈ 400 µg/mL) | MIC [9]: 348 µM (≈ 200 µg/mL) | inhibition zone (IZ) [10]: inactive | inhibition zone (IZ) [11]: 0.08 millimeter | MBC [12]: 696 µM (≈ 400 µg/mL) | MIC [12]: 696 µM (≈ 400 µg/mL) | inhibition zone (IZ) [13]: 0.07 millimeter | MBC [14]: 696 µM (≈ 400 µg/mL) | MIC [14]: 696 µM (≈ 400 µg/mL) | inhibition zone (IZ) [15]: inactive | inhibition zone (IZ) [16]: inactive | MBC [17]: 696 µM (≈ 400 µg/mL) | MIC [17]: 696 µM (≈ 400 µg/mL) | MBC [18]: 696 µM (≈ 400 µg/mL) | MIC [18]: 696 µM (≈ 400 µg/mL) | inhibition zone (IZ) [19]: inactive | inhibition zone (IZ) [20]: inactive | inhibition zone (IZ) [21]: inactive | inhibition zone (IZ) [22]: inactive | inhibition zone (IZ) [23]: inactive | MBC [24]: 696 µM (≈ 400 µg/mL) | MIC [24]: 348 µM (≈ 200 µg/mL) | inhibition zone (IZ) [25]: inactive | inhibition zone (IZ) [26]: inactive | inhibition zone (IZ) [27]: inactive | inhibition zone (IZ) [28]: 0.09 millimeter | MBC [29]: 696 µM (≈ 400 µg/mL) | MIC [29]: 696 µM (≈ 400 µg/mL) | inhibition zone (IZ) [30]: 0.08 millimeter | MBC [31]: 696 µM (≈ 400 µg/mL) | MIC [31]: 696 µM (≈ 400 µg/mL) | inhibition zone (IZ) [32]: inactive
